697 NFkB inh: inhibitors of the PMA/ionomycin-induced NF-kB reporter in 697 B cells; 697 B-cell NF-kB luciferase reporter, 16 h; inhibition, % at 4 µM; 0.33% of 330,000 active; in the data active = inhibition above about 35%
CRFBP-R2 block: CRF-BP/CRF-R2 complex antagonism. HEK293 CRF-R2/CRF-BP, CRF-induced calcium fluorescence. inhibition, % at 11.8 µM. 0.59% of 350,000 active. AID 588475;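 active = inhibition of the ligand-induced calcium signal above about 50% at the single tested concentration, limit read from the data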
UPR CHOP act: apoptotic UPR (CHOP) activation. CHO-CHOP luciferase reporter, luminescence; percent of tunicamycin response over DMSO baseline. activation, % at 10 µM. 0.34% of 330,000 active;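 active = at 10 µM dose, activation of 40% or more, normalized to positive control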;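 note: 100% = tunicamycin at 10 µg/mL and 0% = DMSO alone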
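measured by = luciferase luminescence | assay system = CHO-CHOP cells, stable luciferase reporter of PERK-eIF2a-CHOP signalling | amount = 500 reporter cells seeded per well | timing = 6 h compound exposure at 37 °C after overnight seeding | controls = positive tunicamycin 10 µg/mL, negative DMSO alone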
Jurkat NFkB inh: lowers PMA/ionomycin-induced NF-kB signal in Jurkat cells; AID 435003; 0.53% of 330,000 active; inhibition, % at 4 µM; PMA/ionomycin-induced NF-kB luciferase reporter, luminescence; in the data active = inhibition above about 50%
UPR XBP1 act: activators of adaptive arm of unfolded protein response (XBP1); activation, % at 20 µM; 0.33% of 330,000 active; CHO-XBP1 luciferase reporter, IRE1-XBP1 UPR activation, luminescence; percent of tunicamycin response, DMSO as zero; AID 463104;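 active = versus positive control, 20 µM dose yields 30% or more activation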;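 note: 100% = tunicamycin at 10 µg/mL and 0% = DMSO only wells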
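Material – CHO cell line with stable XBP1 luciferase reporter · Buffer or medium – F12 plus 10% FBS · Compound – single point, 20 µM final compound, 1% DMSO · Schedule – 16-18 h cell attachment at 37 °C, then 6 h compound exposure · Signal – Steady-Glo luminescence read · Benchmarks – high control tunicamycin 10 µg/mL final, low control DMSO vehicle only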
The depositor's hits bear a star; nt = no result given. Compounds with a hit are over-represented: about 1.8% of the library has one in this group of screens.

SMILES	697 NFkB inh	CRFBP-R2 block	UPR CHOP act	Jurkat NFkB inh	UPR XBP1 act
CCOC(=O)N1CCN(Cc2nc3c(c(=O)n(C)c(=O)n3C)n2CCC(C)C)CC1	15	129*	-1	9	-2
CCOC(=O)CSC1=C(C#N)C(c2ccc(Cl)cc2)C(C(=O)OC)C(=O)N1 (centres undefined)	-10	53*	0	-4	1
COc1ccc(-c2ccc3c(c2)S(=O)(=O)c2cccc(C(=O)NC4CCCC4)c2C3=O)cc1OC	26	-9	0	3	-2
O=C(NN=C1CCCC1)c1ccc(O)cc1	5	11	0	0	-2
Cc1nc(SC(C)C(=O)c2c(N)n(C)c(=O)n(C)c2=O)c2c(C)c(C)sc2n1 (centres undefined)	-1	-21	2	1	1
Cc1ccc(S(=O)(=O)N2CCN(C(=O)CC(C)n3nc(C)c(Cl)c3C)CC2)cc1 (centres undefined)	1	7	1	3	14
Cc1nn(-c2ccccc2)c(Cl)c1/C=N/Nc1ccc(S(=O)(=O)Nc2ccccc2C(=O)O)cc1[N+](=O)[O-]	3	74*	-1	8	-1
CC(C)OCc1c(C(=O)OC/C(O)=C(\C#N)c2nc3ccccc3[nH]2)oc2ccccc12	11	62*	0	1	-4
CC(C)N(C(=O)C1CC(=O)OC12CCCCC2)C(C)C (centres undefined)	17	-7	0	12	1
CCOc1ccc(NC(=O)[C@@H](NC(=O)c2ccccc2)[C@@H](C)CC)cc1	17	63*	-2	14	3
COc1ccc(S(=O)(=O)Nc2nc3ccccc3nc2NCc2ccc3c(c2)OCO3)cc1	3	57*	-1	-15	-1
C=CCN1C(=O)c2ccc(C(=O)N(CC)CC(=O)Nc3cc(Cl)ccc3C)cc2C1=O	-8	-6	1	14	1
CC(C)(C)NC(=O)/C(=C/c1ccccc1F)NC(=O)c1ccc([N+](=O)[O-])cc1	18	52*	-1	4	-1
Cc1c(Cl)cccc1NS(=O)(=O)c1cn(C)c(=O)n(C)c1=O	4	7	-1	3	1
CN1c2ccccc2C(O)=C(C(=S)Nc2ccc(Cl)cc2)S1(=O)=O	6	59*	0	-10	1
CCOc1ccc(OCCC(=O)N(CCCOC)c2c(N)n(Cc3ccccc3)c(=O)[nH]c2=O)cc1	26	-6	1	17	-3
CC1=C(C(=O)OC(C)C)C(c2cccs2)N2C(=O)C(C)SC2=N1 (centres undefined)	-46	50*	-1	1	-4
O=C(c1ccco1)N1N=C(c2cccs2)CC1c1ccccc1O (centres undefined)	-10	93*	3	3	-1
CC1CN(C(c2ccco2)c2sc3ncnn3c2O)CC(C)O1 (centres undefined)	10	82*	-2	9	-3
COc1ccc(C2C(C#N)=C(C)NC3=C2C(=O)c2ccccc23)cc1 (centres undefined)	-2	-7	1	3	2
CCN1C[C@@H]2[C@@H]3C(=O)N(Cc4ccccc4)C(=O)[C@@H]3[C@](C)(C1=O)N2C(=O)c1ccc(C)cc1	nt	6	nt	nt	nt
O=C(CCC(=O)N1CCOc2ccccc21)NC1CCCCCC1	0	74*	3	-12	0
O=C(Cc1c(O)c2ccccc2[nH]c1=O)N(Cc1ccccc1)Cc1ccccc1	11	-5	0	-10	-1
CCC(C)(C)NC(=O)C(c1ccncc1)N(C(=O)c1sc(C)nc1C)c1ccc(C)cc1 (centres undefined)	-19	-6	0	-13	2
CCc1cc(C(=O)OCC(=O)N2CCC(c3ccccc3)=N2)sc1C	11	-25	-1	-9	-8
SMILES	697 NFkB inh	CRFBP-R2 block	UPR CHOP act	Jurkat NFkB inh	UPR XBP1 act
CCOc1ccc2c(c1)/C(=C(\C(Cl)=C(Cl)Cl)[N+](=O)[O-])N2	-10	2	-1	15	-2
CC(=O)/C(=N\Nc1ccccc1)Sc1cccc2cccnc12	-17	3	1	4	1
C=CCC1CCCC(=O)N2CCCC12 (centres undefined)	11	-4	1	nt	2
N#CCSc1nc2sccc2c(=O)n1-c1ccccc1	-12	74*	1	-26	12
COc1ccc(NC(=O)CN2CCCC2c2cccs2)cc1S(=O)(=O)N1CCCCC1 (centres undefined)	-4	64*	2	16	0
Cn1c(=O)cc(OCCCC(=O)NCCN2CCN(c3ccccc3F)CC2)c2ccccc21	5	82*	0	-14	2
C[C@@H]1COC(=O)[C@@H](CC(=O)OC(C)(C)C)C/C=C\C[C@H](CC(=O)NCCO)C(=O)N1	2	8	-1	0	0
O=C(O)C1Nc2ccc(C(F)(F)F)cc2C2OCCC12 (centres undefined)	22	5	3	5	-2
O=C(CNS(=O)(=O)c1cccs1)NCCc1ccc(Cl)cc1	5	56*	3	-6	6
O=C(c1ccc(Br)cc1)N1CCN(c2ncccn2)CC1	8	94*	0	5	-1
O=c1c(C=NCCCn2ccnc2)c(-c2ccccc2)[nH]n1-c1nc2ccccc2s1	34	4	2	10	2
COc1cccc(CN2CCN(c3cccc(C(F)(F)F)c3)CC2)c1OC	13	54*	-1	-16	0
C[C@@H]1CCCCO[C@H](CN(C)C(=O)Cc2ccccc2)[C@H](C)CN([C@@H](C)CO)C(=O)c2cc(NC(=O)Nc3ccc(F)cc3)ccc2O1	nt	1	nt	nt	nt
CCOC(=O)c1cnc(-c2ccccc2)nc1N1CC(C)OC(C)C1 (centres undefined)	1	-3	1	0	2
Cc1ccc(NC(=S)NCc2ccccn2)cc1	2	74*	0	-13	2
CCCn1c(C(C)NS(=O)(=O)c2ccccc2)n[nH]c1=S (centres undefined)	15	62*	2	7	-1
Cc1cc(NC(=O)CSc2c[nH]c3ccccc23)no1	15	-4	-1	-9	-3
O=C1/C(=C\c2ccccc2)SC(=S)N1CCC(=O)N1CCCCC1CCO (centres undefined)	2	-6	3	10	-2
COc1ccc(C(=O)Nc2ccccc2C(=O)N2CCOCC2)cc1	9	6	-1	2	-2
Cc1cccc(C(=O)Oc2ccc(/C=N/NC(=O)c3ccc(O)cc3)cc2)c1	14	105*	4	5	7
CNc1nc(NC)nc(NNC(=O)c2ccccc2)n1	nt	51*	nt	nt	nt
O=C(N/N=C/c1ccccc1)c1ccc(N2CCCC2=O)cc1	-49	6	0	-13	0
CC1=NN(C(=O)c2ccc(Br)cc2)C(O)(C(F)(F)OC(F)(F)F)C1 (centres undefined)	2	50*	3	5	5
